From the M2OR odorant receptor database

Assays:
Settings in all cases: stereoisomer not certain
[1] = biological target: T1, UniProt L7MU75
T1 sequence (whole entry): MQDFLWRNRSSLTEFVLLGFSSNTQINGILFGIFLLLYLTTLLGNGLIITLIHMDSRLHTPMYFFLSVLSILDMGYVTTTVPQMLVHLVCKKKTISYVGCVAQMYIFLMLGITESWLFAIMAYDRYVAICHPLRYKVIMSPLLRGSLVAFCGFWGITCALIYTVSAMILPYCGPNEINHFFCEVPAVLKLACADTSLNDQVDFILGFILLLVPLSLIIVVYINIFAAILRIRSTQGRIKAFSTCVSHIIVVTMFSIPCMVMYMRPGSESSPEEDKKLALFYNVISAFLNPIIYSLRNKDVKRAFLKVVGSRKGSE
In short: (§1)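 Values were gathered from published papers (main text and supplementary material), with extra details requested from the original authors when needed, and checked for typos and inconsistencies. Each receptor–molecule pair is called responsive (active) if the original authors judged the measured signal statistically different from baseline, and non-responsive (inactive) otherwise. Assay methods varied by source, often transient mammalian cell-line luciferase assays. Recorded details include cell line, G-protein, co-transfected protein and tags.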

[2] = biological target: T2, UniProt L7N210
T2 sequence (whole entry): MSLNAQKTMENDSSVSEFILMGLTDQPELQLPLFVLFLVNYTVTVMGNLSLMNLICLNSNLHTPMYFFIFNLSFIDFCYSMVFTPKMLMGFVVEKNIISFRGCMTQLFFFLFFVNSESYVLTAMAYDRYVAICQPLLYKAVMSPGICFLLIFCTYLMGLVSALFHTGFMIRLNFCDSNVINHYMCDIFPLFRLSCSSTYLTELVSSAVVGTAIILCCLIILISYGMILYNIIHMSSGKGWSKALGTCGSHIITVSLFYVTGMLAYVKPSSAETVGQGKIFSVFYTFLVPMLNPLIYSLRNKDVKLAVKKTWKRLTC
In short: as §1

[3] = biological target: T3, UniProt Q3KPB0
T3 sequence (whole entry): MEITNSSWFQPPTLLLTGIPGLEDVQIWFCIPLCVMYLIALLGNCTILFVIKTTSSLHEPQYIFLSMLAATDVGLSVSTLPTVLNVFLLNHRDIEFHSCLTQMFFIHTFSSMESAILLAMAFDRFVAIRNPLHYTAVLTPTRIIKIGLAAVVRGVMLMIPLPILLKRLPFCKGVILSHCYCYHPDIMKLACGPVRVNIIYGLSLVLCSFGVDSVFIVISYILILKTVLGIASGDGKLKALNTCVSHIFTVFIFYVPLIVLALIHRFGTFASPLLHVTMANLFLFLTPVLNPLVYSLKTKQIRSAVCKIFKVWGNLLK
In short: as §1

[4] = biological target: T4, UniProt Q3U0P3
T4 sequence (whole entry): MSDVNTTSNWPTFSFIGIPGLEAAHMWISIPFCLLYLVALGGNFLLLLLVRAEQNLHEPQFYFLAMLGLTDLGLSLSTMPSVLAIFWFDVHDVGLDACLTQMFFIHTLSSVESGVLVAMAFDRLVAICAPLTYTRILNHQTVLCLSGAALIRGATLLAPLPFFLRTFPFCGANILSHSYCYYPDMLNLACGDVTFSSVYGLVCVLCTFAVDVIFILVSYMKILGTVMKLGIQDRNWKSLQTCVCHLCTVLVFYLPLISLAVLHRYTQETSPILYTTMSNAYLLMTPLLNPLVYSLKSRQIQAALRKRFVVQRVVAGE
In short: as §1

[5] = biological target: T5, UniProt Q7TQU8
T5 sequence (whole entry): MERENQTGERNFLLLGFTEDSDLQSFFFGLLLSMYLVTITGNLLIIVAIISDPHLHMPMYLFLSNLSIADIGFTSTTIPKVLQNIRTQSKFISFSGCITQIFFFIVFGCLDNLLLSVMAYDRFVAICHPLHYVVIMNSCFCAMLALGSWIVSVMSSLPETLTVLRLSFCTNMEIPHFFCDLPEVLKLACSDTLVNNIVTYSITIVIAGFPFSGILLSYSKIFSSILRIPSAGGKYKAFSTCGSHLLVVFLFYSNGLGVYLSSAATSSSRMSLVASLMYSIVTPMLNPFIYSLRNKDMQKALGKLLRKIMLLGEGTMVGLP
In short: as §1

[6] = biological target: T6, UniProt Q7TR79
T6 sequence (whole entry): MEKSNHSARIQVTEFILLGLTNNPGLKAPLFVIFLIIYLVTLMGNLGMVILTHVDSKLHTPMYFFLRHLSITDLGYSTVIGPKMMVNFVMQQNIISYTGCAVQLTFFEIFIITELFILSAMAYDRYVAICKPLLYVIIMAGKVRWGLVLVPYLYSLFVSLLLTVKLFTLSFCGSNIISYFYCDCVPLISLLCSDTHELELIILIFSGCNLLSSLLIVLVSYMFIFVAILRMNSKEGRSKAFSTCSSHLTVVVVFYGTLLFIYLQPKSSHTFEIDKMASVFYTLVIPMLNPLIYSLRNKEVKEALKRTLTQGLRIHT
In short: as §1

Measured: odorant receptor agonist call

C=CC(=C)CCC=C(C)C
inactive: all assays above

CCC=CCCC=CC=O
inactive: all assays above

CCCCCC(C=O)=Cc1ccccc1
inactive: all assays above

CCCCCCC(C=O)=Cc1ccccc1
inactive: all assays above

OCCc1ccccc1
inactive: all assays above

CC1CC=CCCCCCCCCCC(=O)C1 (centres undefined)
inactive: all assays above

CCCCC=O
inactive: all assays above

CCC(C)O (centres undefined)
inactive: all assays above

CCCCCOC(=O)CC
inactive: all assays above

Cc1occc1SSc1ccoc1C
active: [5]
inactive: all other assays above

Cc1ccc(C(C)C)c(O)c1
inactive: all assays above

COc1ccccc1
inactive: all assays above

CC(C)=CCCC(C)=CCOC(=O)C(C)C
inactive: all assays above

Cc1ccccc1OC(=O)C(C)C
inactive: all assays above

C1CCOCC1
inactive: all assays above

CCOC(=O)C(C)CC (centres undefined)
inactive: all assays above

CCCCCCC=CC=O
inactive: all assays above

CCCC=O
inactive: all assays above

CC(CC=O)CCCC(C)(C)O (centres undefined)
inactive: all assays above

C1CCOC1
inactive: all assays above

CCSSCC
inactive: all assays above

CSSCc1ccco1
inactive: all assays above

CC(=O)OCc1ccc2c(c1)OCO2
active: [2]
inactive: all other assays above

CC1(C)CC(=O)CC(=O)C1
inactive: all assays above
